Test system: Escherichia coli
Experiment: Antimicrobial activity against Escherichia coli RCMB 103001 at 5 mg/ml by agar diffusion technique
Assay type: functional
Settings: read-out: DIZ
Outline: (§1)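 Agar well diffusion. Test compounds and reference standard drugs were diluted to 5.0, 2.5 and 1.0 mg/mL and applied to 0.6 cm wells. Inhibition zone beyond the control was scored as 0 (no inhibition), + (0.1–0.5 cm), ++ (0.6–1.0 cm) or +++ (1.0–1.5 cm).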

Row | Compound | zone of inhibition at 5000 µg/mL
1 | O=C(N[C@H](CO)[C@H](O)c1ccc([N+](=O)[O-])cc1)C(Cl)Cl [CHLORAMPHENICOL] | 6 mm
2 | Nn1c(SCCCCSc2nnc(-c3cccnc3)n2N)nnc1-c1cccnc1 | 0 mm

Test system: Bacillus subtilis
Experiment: Antimicrobial activity against Bacillus subtilis RCMB 101001 at 5 mg/ml by agar diffusion technique
Assay type: functional
Settings: read-out: DIZ
Outline: as §1

Row | Compound | zone of inhibition at 5000 µg/mL
3 | O=C(N[C@H](CO)[C@H](O)c1ccc([N+](=O)[O-])cc1)C(Cl)Cl [CHLORAMPHENICOL] | 10 mm
4 | Nn1c(SCCCCSc2nnc(-c3cccnc3)n2N)nnc1-c1cccnc1 | 1 mm

Test system: Penicillium italicum
Experiment: Antimicrobial activity against Penicillium italicum RCMB 001018 at 5 mg/ml by agar diffusion technique
Assay type: functional
Settings: read-out: DIZ
Outline: as §1

Row | Compound | zone of inhibition at 5000 µg/mL
5 | O=C(N[C@H](CO)[C@H](O)c1ccc([N+](=O)[O-])cc1)C(Cl)Cl [CHLORAMPHENICOL] | 10 mm
6 | Nn1c(SCCCCSc2nnc(-c3cccnc3)n2N)nnc1-c1cccnc1 | 0 mm

Test system: Candida albicans
Experiment: Antimicrobial activity against Candida albicans RCMB 005003 at 1 mg/ml by agar diffusion technique
Assay type: functional
Settings: read-out: DIZ
Outline: as §1

Row | Compound | zone of inhibition at 1000 µg/mL
7 | O=C(N[C@H](CO)[C@H](O)c1ccc([N+](=O)[O-])cc1)C(Cl)Cl [CHLORAMPHENICOL] | 6 mm
8 | Nn1c(SCCCCSc2nnc(-c3cccnc3)n2N)nnc1-c1cccnc1 | 0 mm

Test system: Bacillus subtilis
Experiment: Antimicrobial activity against Bacillus subtilis RCMB 101001 at 2.5 mg/ml by agar diffusion technique
Assay type: functional
Settings: read-out: DIZ
Outline: as §1

Row | Compound | zone of inhibition at 2500 µg/mL
9 | O=C(N[C@H](CO)[C@H](O)c1ccc([N+](=O)[O-])cc1)C(Cl)Cl [CHLORAMPHENICOL] | 10 mm
10 | Nn1c(SCCCCSc2nnc(-c3cccnc3)n2N)nnc1-c1cccnc1 | 1 mm

Test system: Staphylococcus aureus
Experiment: Antimicrobial activity against Staphylococcus aureus RCMB 106001 at 5 mg/ml by agar diffusion technique
Assay type: functional
Settings: read-out: DIZ
Outline: as §1

Row | Compound | zone of inhibition at 5000 µg/mL
11 | O=C(N[C@H](CO)[C@H](O)c1ccc([N+](=O)[O-])cc1)C(Cl)Cl [CHLORAMPHENICOL] | 6 mm
12 | Nn1c(SCCCCSc2nnc(-c3cccnc3)n2N)nnc1-c1cccnc1 | 1 mm

Test system: Bacillus subtilis
Experiment: Antimicrobial activity against Bacillus subtilis RCMB 101001 at 1 mg/ml by agar diffusion technique
Assay type: functional
Settings: read-out: DIZ
Outline: as §1

Row | Compound | zone of inhibition at 1000 µg/mL
13 | O=C(N[C@H](CO)[C@H](O)c1ccc([N+](=O)[O-])cc1)C(Cl)Cl [CHLORAMPHENICOL] | 6 mm
14 | Nn1c(SCCCCSc2nnc(-c3cccnc3)n2N)nnc1-c1cccnc1 | 0 mm

Test system: Aspergillus fumigatus
Experiment: Antimicrobial activity against Aspergillus fumigatus RCMB 002008 at 5 mg/ml by agar diffusion technique
Assay type: functional
Settings: read-out: DIZ
Outline: as §1

Row | Compound | zone of inhibition at 5000 µg/mL
15 | O=C(N[C@H](CO)[C@H](O)c1ccc([N+](=O)[O-])cc1)C(Cl)Cl [CHLORAMPHENICOL] | 10 mm
16 | Nn1c(SCCCCSc2nnc(-c3cccnc3)n2N)nnc1-c1cccnc1 | 0 mm

Test system: Syncephalastrum racemosum
Experiment: Antimicrobial activity against Syncephalastrum racemosum RCMB 016001 at 5 mg/ml by agar diffusion technique
Assay type: functional
Settings: read-out: DIZ
Outline: as §1

Row | Compound | zone of inhibition at 5000 µg/mL
17 | O=C(N[C@H](CO)[C@H](O)c1ccc([N+](=O)[O-])cc1)C(Cl)Cl [CHLORAMPHENICOL] | 10 mm
18 | Nn1c(SCCCCSc2nnc(-c3cccnc3)n2N)nnc1-c1cccnc1 | 1 mm

Test system: Syncephalastrum racemosum
Experiment: Antimicrobial activity against Syncephalastrum racemosum RCMB 016001 at 1 mg/ml by agar diffusion technique
Assay type: functional
Settings: read-out: DIZ
Outline: as §1

Row | Compound | zone of inhibition at 1000 µg/mL
19 | O=C(N[C@H](CO)[C@H](O)c1ccc([N+](=O)[O-])cc1)C(Cl)Cl [CHLORAMPHENICOL] | 10 mm
20 | Nn1c(SCCCCSc2nnc(-c3cccnc3)n2N)nnc1-c1cccnc1 | 1 mm

Test system: Pseudomonas aeruginosa
Experiment: Antimicrobial activity against Pseudomonas aeruginosa RCMB 102002 at 1 mg/ml by agar diffusion technique
Assay type: functional
Settings: read-out: DIZ
Outline: as §1

Row | Compound | zone of inhibition at 1000 µg/mL
21 | O=C(N[C@H](CO)[C@H](O)c1ccc([N+](=O)[O-])cc1)C(Cl)Cl [CHLORAMPHENICOL] | 6 mm
22 | Nn1c(SCCCCSc2nnc(-c3cccnc3)n2N)nnc1-c1cccnc1 | 0 mm

Test system: Syncephalastrum racemosum
Experiment: Antimicrobial activity against Syncephalastrum racemosum RCMB 016001 at 2.5 mg/ml by agar diffusion technique
Assay type: functional
Settings: read-out: DIZ
Outline: as §1

Row | Compound | zone of inhibition at 2500 µg/mL
23 | O=C(N[C@H](CO)[C@H](O)c1ccc([N+](=O)[O-])cc1)C(Cl)Cl [CHLORAMPHENICOL] | 10 mm
24 | Nn1c(SCCCCSc2nnc(-c3cccnc3)n2N)nnc1-c1cccnc1 | 1 mm

Test system: Aspergillus fumigatus
Experiment: Antimicrobial activity against Aspergillus fumigatus RCMB 002008 at 2.5 mg/ml by agar diffusion technique
Assay type: functional
Settings: read-out: DIZ
Outline: as §1

Row | Compound | zone of inhibition at 2500 µg/mL
25 | O=C(N[C@H](CO)[C@H](O)c1ccc([N+](=O)[O-])cc1)C(Cl)Cl [CHLORAMPHENICOL] | 10 mm
26 | Nn1c(SCCCCSc2nnc(-c3cccnc3)n2N)nnc1-c1cccnc1 | 0 mm

Test system: Candida albicans
Experiment: Antimicrobial activity against Candida albicans RCMB 005003 at 2.5 mg/ml by agar diffusion technique
Assay type: functional
Settings: read-out: DIZ
Outline: as §1

Row | Compound | zone of inhibition at 2500 µg/mL
27 | O=C(N[C@H](CO)[C@H](O)c1ccc([N+](=O)[O-])cc1)C(Cl)Cl [CHLORAMPHENICOL] | 6 mm
28 | Nn1c(SCCCCSc2nnc(-c3cccnc3)n2N)nnc1-c1cccnc1 | 0 mm

Test system: Candida albicans
Experiment: Antimicrobial activity against Candida albicans RCMB 005003 at 5 mg/ml by agar diffusion technique
Assay type: functional
Settings: read-out: DIZ
Outline: as §1

Row | Compound | zone of inhibition at 5000 µg/mL
29 | O=C(N[C@H](CO)[C@H](O)c1ccc([N+](=O)[O-])cc1)C(Cl)Cl [CHLORAMPHENICOL] | 6 mm
30 | Nn1c(SCCCCSc2nnc(-c3cccnc3)n2N)nnc1-c1cccnc1 | 0 mm

Test system: Penicillium italicum
Experiment: Antimicrobial activity against Penicillium italicum RCMB 001018 at 2.5 mg/ml by agar diffusion technique
Assay type: functional
Settings: read-out: DIZ
Outline: as §1

Row | Compound | zone of inhibition at 2500 µg/mL
31 | O=C(N[C@H](CO)[C@H](O)c1ccc([N+](=O)[O-])cc1)C(Cl)Cl [CHLORAMPHENICOL] | 10 mm
32 | Nn1c(SCCCCSc2nnc(-c3cccnc3)n2N)nnc1-c1cccnc1 | 0 mm

Test system: Aspergillus fumigatus
Experiment: Antimicrobial activity against Aspergillus fumigatus RCMB 002008 at 1 mg/ml by agar diffusion technique
Assay type: functional
Settings: read-out: DIZ
Outline: as §1

Row | Compound | zone of inhibition at 1000 µg/mL
33 | O=C(N[C@H](CO)[C@H](O)c1ccc([N+](=O)[O-])cc1)C(Cl)Cl [CHLORAMPHENICOL] | 6 mm
34 | Nn1c(SCCCCSc2nnc(-c3cccnc3)n2N)nnc1-c1cccnc1 | 0 mm

Test system: Escherichia coli
Experiment: Antimicrobial activity against Escherichia coli RCMB 103001 at 1 mg/ml by agar diffusion technique
Assay type: functional
Settings: read-out: DIZ
Outline: as §1

Row | Compound | zone of inhibition at 1000 µg/mL
35 | O=C(N[C@H](CO)[C@H](O)c1ccc([N+](=O)[O-])cc1)C(Cl)Cl [CHLORAMPHENICOL] | 6 mm
36 | Nn1c(SCCCCSc2nnc(-c3cccnc3)n2N)nnc1-c1cccnc1 | 0 mm

Test system: Pseudomonas aeruginosa
Experiment: Antimicrobial activity against Pseudomonas aeruginosa RCMB 102002 at 2.5 mg/ml by agar diffusion technique
Assay type: functional
Settings: read-out: DIZ
Outline: as §1

Row | Compound | zone of inhibition at 2500 µg/mL
37 | O=C(N[C@H](CO)[C@H](O)c1ccc([N+](=O)[O-])cc1)C(Cl)Cl [CHLORAMPHENICOL] | 10 mm
38 | Nn1c(SCCCCSc2nnc(-c3cccnc3)n2N)nnc1-c1cccnc1 | 0 mm

Test system: Escherichia coli
Experiment: Antimicrobial activity against Escherichia coli RCMB 103001 at 2.5 mg/ml by agar diffusion technique
Assay type: functional
Settings: read-out: DIZ
Outline: as §1

Row | Compound | zone of inhibition at 2500 µg/mL
39 | O=C(N[C@H](CO)[C@H](O)c1ccc([N+](=O)[O-])cc1)C(Cl)Cl [CHLORAMPHENICOL] | 6 mm
40 | Nn1c(SCCCCSc2nnc(-c3cccnc3)n2N)nnc1-c1cccnc1 | 0 mm

Test system: Pseudomonas aeruginosa
Experiment: Antimicrobial activity against Pseudomonas aeruginosa RCMB 102002 at 5 mg/ml by agar diffusion technique
Assay type: functional
Settings: read-out: DIZ
Outline: as §1

Row | Compound | zone of inhibition at 5000 µg/mL
41 | O=C(N[C@H](CO)[C@H](O)c1ccc([N+](=O)[O-])cc1)C(Cl)Cl [CHLORAMPHENICOL] | 10 mm
42 | Nn1c(SCCCCSc2nnc(-c3cccnc3)n2N)nnc1-c1cccnc1 | 0 mm

Test system: Penicillium italicum
Experiment: Antimicrobial activity against Penicillium italicum RCMB 001018 at 1 mg/ml by agar diffusion technique
Assay type: functional
Settings: read-out: DIZ
Outline: as §1

Row | Compound | zone of inhibition at 1000 µg/mL
43 | O=C(N[C@H](CO)[C@H](O)c1ccc([N+](=O)[O-])cc1)C(Cl)Cl [CHLORAMPHENICOL] | 6 mm
44 | Nn1c(SCCCCSc2nnc(-c3cccnc3)n2N)nnc1-c1cccnc1 | 0 mm

Test system: Staphylococcus aureus
Experiment: Antimicrobial activity against Staphylococcus aureus RCMB 106001 at 1 mg/ml by agar diffusion technique
Assay type: functional
Settings: read-out: DIZ
Outline: as §1

Row | Compound | zone of inhibition at 1000 µg/mL
45 | O=C(N[C@H](CO)[C@H](O)c1ccc([N+](=O)[O-])cc1)C(Cl)Cl [CHLORAMPHENICOL] | 6 mm
46 | Nn1c(SCCCCSc2nnc(-c3cccnc3)n2N)nnc1-c1cccnc1 | 0 mm

Test system: Staphylococcus aureus
Experiment: Antimicrobial activity against Staphylococcus aureus RCMB 106001 at 2.5 mg/ml by agar diffusion technique
Assay type: functional
Settings: read-out: DIZ
Outline: as §1

Row | Compound | zone of inhibition at 2500 µg/mL
47 | O=C(N[C@H](CO)[C@H](O)c1ccc([N+](=O)[O-])cc1)C(Cl)Cl [CHLORAMPHENICOL] | 6 mm
48 | Nn1c(SCCCCSc2nnc(-c3cccnc3)n2N)nnc1-c1cccnc1 | 1 mm
